Screening results (PubChem)
M5 PAM: human M5 muscarinic receptor positive allosteric modulators, primary screen, CHO-K1 cells, Fluo-8 calcium fluorescence; CHO-K1 hM5, ACh EC20 PAM; 0% = ACh EC20, 100% = ACh EC100; activation, % at 3 µM; 360,000 tested, 0.3% active; AID 624038, 2012;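 active = activation above the run cutoff, the mean activation of all test compounds plus 3 SD, cut at about 18% in these data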
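Assay system: CHO-K1 hM5 cells. Also added: acetylcholine at EC20 concentration, added after compound. Dosing: 3 µM, single dose. Times: compound preincubation 140 s before EC20 acetylcholine addition. Signal: Fluo-8 calcium fluorescence. Measure: % activation relative to EC20 and EC100 ACh responses. Repeats: singlicate, one well per test compound.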
CHRM5 antagonist: human M5 muscarinic receptor antagonists, primary screen, CHO cells, Fluo-8 calcium fluorescence; Muscarinic acetylcholine receptor M5 (Homo sapiens), P08912; CHO-hM5 cells, ACh EC80; inhibition, % at 3 µM; 360,000 tested, 0.59% active; AID 624040, 2012;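 active = inhibition above a per-plate cutoff, the mean of that plate's test compounds plus 3 SD, cut at about 27% in these data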
CHRM4 PAM: human M4 muscarinic receptor positive allosteric modulators, primary screen, CHO-K1 cells, Fluo-8 calcium fluorescence; CHO-K1 hM4/Gqi5, ACh EC20; 0% = ACh EC20, 100% = maximal ACh; activation, % at 3 µM; 360,000 tested, 0.4% active; AID 624126, 2012;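 active = activation above its plate's cutoff, the mean activation of sample wells plus 3 SD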
Target sequence (P08173 whole entry, looked up): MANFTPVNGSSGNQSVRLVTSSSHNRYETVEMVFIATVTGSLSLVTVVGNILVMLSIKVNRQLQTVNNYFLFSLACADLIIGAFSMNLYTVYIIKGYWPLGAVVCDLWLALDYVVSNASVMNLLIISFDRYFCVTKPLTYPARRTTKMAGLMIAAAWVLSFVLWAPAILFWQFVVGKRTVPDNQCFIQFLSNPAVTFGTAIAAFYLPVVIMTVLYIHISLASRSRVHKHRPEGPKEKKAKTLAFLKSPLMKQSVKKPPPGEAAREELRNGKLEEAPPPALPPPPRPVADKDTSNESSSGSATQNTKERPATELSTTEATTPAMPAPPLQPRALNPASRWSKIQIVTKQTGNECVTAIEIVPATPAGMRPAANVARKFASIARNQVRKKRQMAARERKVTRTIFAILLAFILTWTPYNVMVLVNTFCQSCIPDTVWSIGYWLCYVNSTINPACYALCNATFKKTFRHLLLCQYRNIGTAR
CHRM5 agonist: human M5 muscarinic receptor agonists, primary screen, CHO-K1 cells, Fluo-8 calcium fluorescence; Muscarinic acetylcholine receptor M5 (Homo sapiens), P08912; activation, % at 3 µM; 360,000 tested, 0.19% active; CHO-K1 hM5 cells; 0% DMSO wells, 100% maximal acetylcholine response;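 active = activation above the run's mean over test compounds plus 3 SD, cut at about 23% in these data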;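 note: signal is peak over basal fluorescence ratio across the kinetic read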
CHRM4 agonist: human M4 muscarinic receptor agonists, primary screen, CHO-K1 cells, Fluo-8 calcium fluorescence; Muscarinic acetylcholine receptor M4 (Homo sapiens), P08173; 360,000 tested, 0.14% active; CHO-K1 hM4/Gqi5; vehicle 0%, full acetylcholine response 100%; activation, % at 3 µM;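 active = activation above the run mean over all test wells plus 3 SD, cut at about 32% in these data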;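 note: peak over basal fluorescence ratio per well then scaled between controls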
M4 antag: human M4 muscarinic receptor antagonists, primary screen, CHO cells, Fluo-8 calcium fluorescence; Muscarinic acetylcholine receptor M4 (Homo sapiens), P08173; CHO-hM4 cells, ACh EC80; inhibition, % at 3 µM; 360,000 tested, 0.73% active;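 active = inhibition above its plate's cutoff, the mean inhibition of sample wells plus 3 SD, cut at about 27% in these data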
Of the large screens only hits and unclear results are named; the others gave an inactive call. Only some compounds are listed: those with a hit (about 1.9% of all), similar ones and a draw of the others.

O=C(NC1CC(=O)N(c2ccc(Cl)cc2)C1)N1CCN(C(=O)c2ccco2)CC1 (stereo unspecified)	none
O=C1CCCc2c1nc(-c1ccc(F)cc1)n2O	M5 PAM 20.5
CC(C)(C)C(=O)Nc1cccc(-c2nc3ccccc3c(=O)o2)c1	none
C[C@@H]1CC2=C(C(=O)OC(C)(C)O2)[C@H](c2ccc(F)cc2)O1	none
N#CCCN(NC(=O)OCc1ccccc1)C(=O)OCc1ccccc1	none
Cc1ccc(NC(=O)C2CCN(S(=O)(=O)c3ccc4c(c3)NC(=O)C(C)S4)CC2)cc1C (stereo unspecified)	CHRM5 antagonist 36
COc1cc(/C=C2\SC(=S)N(NC(=O)c3ccc(O)cc3)C2=O)ccc1O	CHRM5 agonist 60, CHRM4 agonist 94, M4 antag 27
CCCn1cc(S(=O)(=O)c2ccc(F)cc2)c(=O)c2cc(OCC)ccc21	none
O=C(Nc1ccncc1)c1ccc2c(c1)C(=O)N(C1CCCCC1)C2=O	CHRM5 antagonist 30.8, M4 antag 41.7
CCCCNC(=O)N1CCN(c2ccnc3cc(Cl)ccc23)CC1	none
O=C(c1c[nH]c(C(=O)C(Cl)(Cl)Cl)c1)c1ccc(F)cc1F	CHRM5 antagonist 28
COC(=O)/C=C1\OCc2ccc(C)cc21	M5 PAM 19
COc1cc(N2CCCC2)c(OC)cc1/C=C1/NC(=S)NC1=O	CHRM5 agonist 32
CC1=NOC(=O)/C1=C\c1ccc(-c2cc(Cl)ccc2Cl)o1	none
Cc1cccc(NC(=O)CCCC(=O)OC(C)C(=O)c2ccccc2)c1 (stereo unspecified)	none
Cc1ccccc1NC(=O)CSc1nnnn1C	none
CCN(CC)CCn1c(=S)[nH]c2cc3c(cc2c1=O)OCO3	none
O=C(COc1ccccc1[N+](=O)[O-])c1ccccc1	none
CCCCNC(=S)Nc1ccc(C(F)(F)F)cc1	CHRM5 antagonist 34
COc1ccc(-c2csc(NC(=O)c3ccc(S(C)(=O)=O)cc3)n2)cc1	CHRM5 agonist 23.4
C/C(=N\OCc1ccc(C#N)cc1)c1ccccc1	none
CCCCOC(=O)/C(=C\c1ccc([N+](=O)[O-])o1)NC(=O)c1ccccc1	M4 antag 29
COc1ccc(CCNC(=O)C(=O)c2c(C)[nH]c3ccccc23)cc1	CHRM5 antagonist 71
C#Cc1cccc(Nc2nc(NCc3ccccc3OC)nc3ccsc23)c1	CHRM5 antagonist 36, M4 antag 30
CCN(CC)CCOC(c1ccccc1)c1ccc(C)cc1 (stereo unspecified)	CHRM5 antagonist 75, M4 antag 43
O=C(CSC(=S)N1CCCC1)NCC(=O)Nc1ccccc1Br	none
O=C(NCc1ccccn1)c1ccc(-c2ccccc2)cc1	none
CCOC(=O)CC1(C)Oc2cc(Cl)ccc2N1S(=O)(=O)c1ccc(C)cc1 (stereo unspecified)	CHRM5 antagonist 31
C#Cc1ccc(NC(=O)C2(C)CCN2C(=O)C2(c3ccccc3)CCCC2)cc1 (stereo unspecified)	none
O=C(Nc1cccn(Cc2ccc(F)cc2)c1=O)NC1CCCCC1	none
